# Assay outcomes: PubChem, several laboratories
# In the library only some 2.1% were active in any assay of this set; here they are far more common.
# STK33 inh: human STK33 kinase inhibition; purified STK33, MBP phosphorylation, ADP-Glo luminescence; inhibition, % at 10 µM; AID 2661; 0.073% of 320,000 active; Q9BYT3;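 active means inhibition at or above 25%, using the most active replicate where run in duplicate; inactive means inhibition below 25%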
# GSK3A inh: inhibitors of human GSK-3 alpha kinase; ADP-Glo luminescence, 60 min; inhibition, % at 10 µM; 0.1% of 320,000 active; AID 2650;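 active means more than half of replicates show inhibition above 20%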;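 further: GST-tagged GSK-3 alpha with peptide substrate and 25 µM ATP; 0% = DMSO neutral wells and 100% = GW8510 positive control wells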
# MEKK2mut PB1 HTS: signal of MEK5 binding to mutant human MEKK2 PB1 domain. bead flow cytometry, Alexa488-MEK5 binding to MEKK2 mutant. percent response, % at 10 µM. 0.35% of 290,000 active. AID 1530; in the data active means percent response above about 24%, passing the limit was not always enough
# MEKK3 PB1 HTS: raises or lowers MEK5 binding to the human MEKK3 PB1 domain; Q99759; bead-based flow cytometry, Alexa488-MEK5 binding to MEKK3; actives lie on both sides; 0 = blocked by unlabeled MEK5, 100 = vehicle; binding response (% of control), % at 10 µM; 1.4% of 290,000 active;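 active means binding response more than 3 SD above or below the average of its plate-row segment, actives on both sides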;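 further: Alexa488 bead fluorescence after subtracting the streptavidin-only scavenger bead signal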
# Target sequence (Q99759 whole entry, looked up, the tested form may be a part): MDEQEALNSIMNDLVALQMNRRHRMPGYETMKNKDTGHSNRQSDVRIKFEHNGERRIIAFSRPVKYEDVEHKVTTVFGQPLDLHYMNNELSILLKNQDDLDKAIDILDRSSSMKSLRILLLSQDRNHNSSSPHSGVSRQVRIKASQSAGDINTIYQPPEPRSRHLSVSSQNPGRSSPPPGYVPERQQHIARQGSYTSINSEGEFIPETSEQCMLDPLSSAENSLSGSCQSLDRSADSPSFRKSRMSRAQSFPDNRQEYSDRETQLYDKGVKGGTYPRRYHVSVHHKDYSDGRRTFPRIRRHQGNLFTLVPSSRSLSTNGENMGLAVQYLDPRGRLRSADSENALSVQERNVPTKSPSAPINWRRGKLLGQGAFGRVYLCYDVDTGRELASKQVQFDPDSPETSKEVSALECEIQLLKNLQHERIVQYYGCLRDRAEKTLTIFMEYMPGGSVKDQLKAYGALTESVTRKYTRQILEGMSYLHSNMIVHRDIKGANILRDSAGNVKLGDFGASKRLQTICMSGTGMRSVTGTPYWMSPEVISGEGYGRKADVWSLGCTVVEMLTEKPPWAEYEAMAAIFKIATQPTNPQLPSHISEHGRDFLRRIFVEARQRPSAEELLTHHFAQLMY
# MEKK2 WT-MEK5: raises or lowers MEK5 binding to wildtype human MEKK2 PB1 domain | Q9Y2U5 | binding response (% of control), % at 10 µM | AID 1531 | bead flow cytometry, Alexa488-MEK5 binding to MEKK2 WT; actives lie on both sides | 1.1% of 290,000 active; in the data active means binding response below about 67% or above about 130%
# GSK3B inh: blocks human GSK3beta kinase activity. GST-GSK3beta kinase, ADP-Glo luminescence, 60 min; hits give low values. AID 2097. P49841. activity score (negative = inhibition), % at 10 µM. 0.038% of 300,000 active;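 active means more than half of replicate wells score below -50%, meaning over 50% inhibition versus plate controls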;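 further: 0% = median DMSO wells and -100% = median GW8510 positive control wells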
#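 Test system – GST-tagged human GSK3beta kinase, cell-free · Incubation – 60 min enzyme reaction, room temperature · Signal – ADP-Glo luminescence · Also added – peptide substrate and ATP at 25 µM · Controls – DMSO neutral wells and GW8510 at 20 µM as positive · Buffer or medium – Tris/MgCl2 kinase buffer · Measure – Luminescence-derived activity versus plate DMSO and GW8510 wells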
# MEKK2wt confirm: raises or lowers MEK5 binding to wildtype human MEKK2, retest; shares compounds with MEKK3 PB1 HTS; bead flow cytometry, Alexa488-MEK5 binding to MEKK2 WT; actives lie on both sides; binding response (% of control), % at 10 µM; 2.4% of 5,900 active; AID 1892; in the data active means binding response below about 16% or above about 210%; inactive means in between
# MEKK2mut confirm: signal of MEK5 binding to mutant human MEKK2, retest | AID 1893 | 2% of 5,900 active | shares compounds with MEKK3 PB1 HTS | bead flow cytometry, Alexa488-MEK5 binding to MEKK2 mutant | percent response, % at 10 µM; in the data active means percent response mostly above about 71%, no sharp cut-off; inactive means mostly below about 38%;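 further: higher means compound restores mutant binding toward wildtype level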
# MEKK3 confirm: confirmation of inhibitors of MEK5 binding to human MEKK3; 1.8% of 5,900 active; bead flow cytometry, Alexa488-MEK5 binding to MEKK3; hits give low values; binding response (% of control), % at 10 µM; shares compounds with MEKK3 PB1 HTS; AID 1894;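 active means binding response below 72% of control, or above a set upper limit, though filed actives all read lower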;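 further: 100% = DMSO only wells and 0% = binding blocked by excess unlabeled MEK5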
# Numbers without * were called inactive; · = not tested or not shown; [ ] = another dose, or the depositor's remark.
SMILES,STK33 inh,GSK3A inh,MEKK2mut PB1 HTS,MEKK3 PB1 HTS,MEKK2 WT-MEK5,GSK3B inh,MEKK2wt confirm,MEKK2mut confirm,MEKK3 confirm
O=C(NCc1ccccc1)c1ccc(N2C(=O)C3CCCCC3C2=O)cc1 (stereo not given),0,0,1,142*,105,-2,104,5,106
c1ccc(CNc2ncnc3ccccc23)cc1,-3,-2,-2,102,98,2,·,·,·
O=C(NCCN1C(=O)S/C(=C\c2ccc(OC(F)F)cc2)C1=O)[C@@H]1CCCN1C(=O)c1cccs1,0,0,0,131*,104,-4,108,11,104
Cc1nc(Nc2nc(CSc3ccc(Cl)cc3)cc(=O)[nH]2)nc2ccccc12,-4,0,0,132*,104,0,104,2,105
CCN1C(=O)/C(=C/C=C2/Sc3ccc4ccccc4c3N2CCO)SC1=S,1,-1,-3,90,8.0*[inhibitor],-1,73,-33,85
O=C(NCCC1=CCCCC1)C(=O)c1c[nH]c2ccccc12,0,-2,1,133*,106,0,96,-12,99
CC(C)(C)c1nnc(N/N=C/c2cc(Br)ccc2O)n(N)c1=O,3,-2,0,142*,105,3,122,14,106
COC(=O)CSc1nc(-c2ccccc2)cc(-c2ccco2)c1C#N,0,0,5,125*,123,-2,106,4,106
O=C(COc1ccc(Br)cc1)NCCN1CCCC1,-1,-1,5,111,121,2,·,·,·
O=C(OCN1C(=O)c2ccccc2C1=O)c1cccnc1SC(F)F,0,-1,11,107,107,2,·,·,·
Cc1c2cnn(CC(=O)NCCCN3CCCCC3)c(=O)c2c(C)n1Cc1ccccc1,-2,-1,22,101,137*,3,128,20,98
CCC1(CC)NC(=O)N(CC(=O)Nc2ccc(OCc3ccccc3)cc2)C1=O,-1,-2,·,·,·,·,·,·,·
Cc1cc(OC(C)C(=O)NCc2cccnc2)c2c(C)cc(=O)oc2c1 (stereo not given),3,0,1,97,102,1,·,·,·
C/C(=N\Nc1ccc([N+](=O)[O-])cc1)c1ccc(C#N)cc1,-1,1,-8,95,95,-1,·,·,·
Cc1nc(N2CCN(C(=O)c3cnccn3)CC2)c2c3c(sc2n1)CC(C(C)(C)C)CC3 (stereo not given),-1,0,-9,100,92,-1,·,·,·
CCn1cc(C(=O)O)c(=O)c2cc(F)c(N3CCN(C(=S)NC(=O)c4ccc(OC)cc4)CC3)cc21,1,-1,4,104,105,1,·,·,·
COc1ccc(/C=N/NC(=S)Nc2cc(S(=O)(=O)N3CCOCC3)ccc2N2CCOCC2)cc1O,-1,-1,-4,85,89,0,·,·,·
CCCC(=O)NC(NC(=S)Nc1ccc(S(N)(=O)=O)cc1)C(Cl)(Cl)Cl (stereo not given),-1,0,0,131*,107,0,102,5,104
CCn1nnc(-c2ccccc2NS(=O)(=O)c2ccc(S(=O)(=O)N(C)C3CCCCC3)cc2)n1,-2,-3,1,107,97,0,·,·,·
O=C(NCCCn1ccnc1)/C(=C/c1ccco1)NC(=O)c1ccco1,-1,-4,-11,66*[inhibitor],70,5,101,2,105
CN(C(=O)COC(=O)c1cc2ccccc2cc1O)c1ccccc1,1,-2,·,·,·,·,·,·,·
CCCCn1c(N)c(N(CCC(C)C)C(=O)C2=NN(c3ccccc3)C(=O)CC2)c(=O)[nH]c1=O,-2,-2,·,·,·,·,·,·,·
